Tn6 DDE FP = disrupts Tn6 cyclic peptide binding to fibrin D-Dimer-E complex | P02675 | Fibrin DD(E) TRITC-Tn6 fluorescence polarization displacement | inhibition, % at 8.3 µM | actives 0.21% (n = 370,000);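 active = inhibition above a per-campaign cutoff: mean of compounds within control limits plus 3 SD, cut at about 15% in these data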;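 also: 0% = median of all compound wells on the plate and 100% = blocking peptide control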
ARFGAP1 inhibitor = rat ARFGAP1 inhibition. Arfgap1-stimulated ARF1 GTP hydrolysis, GDP FP detection. inhibition, % at 16.5 µM. Q62848. actives 0.26% (n = 360,000);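 active = inhibition above a per-plate limit, mean inhibition of low control wells plus 3 SD, cut at about 25% in these data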;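 also: 0% = DMSO wells with enzyme and 100% = wells lacking Arfgap1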
Target sequence (Q62848 1-136 limits assumed): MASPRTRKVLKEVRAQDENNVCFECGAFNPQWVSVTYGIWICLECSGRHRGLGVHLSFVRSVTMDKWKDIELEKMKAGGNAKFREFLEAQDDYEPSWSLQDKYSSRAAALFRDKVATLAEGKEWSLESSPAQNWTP
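Repeats: one replicate per compound; assay system: rat Arfgap1 catalytic domain, aa 1-136; times: enzyme reaction 120 min at 25 °C after 20 min preincubation; detection: FP of antibody-bound GDP Alexa 633 tracer, ex 620/em 688 nm; benchmarks: high control wells lacking Arfgap1, low control full reaction with DMSO; reagent: human ARF1(Δ1-17)-GTP substrate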
ASAP1 inh = inhibitors of human ASAP1 ArfGAP activity; ASAP1-stimulated ARF1 GTP hydrolysis, GDP FP detection; inhibition, % at 16.5 µM; AID 624377; actives 0.19% (n = 360,000); in the data active = inhibition above about 25%;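 also: 0% = vehicle with enzyme and substrate and 100% = no enzyme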
Tn7 DDE FP = inhibitors of Tn7 peptide binding to human fibrin DD(E) | FP displacement of FITC-Tn7 peptide from fibrin DD(E); 0% = median of compound wells per plate | actives 0.13% (n = 370,000) | inhibition, % at 8.3 µM;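 active = inhibition above the mean of compounds falling within the control limits plus 3 SD of them, cut at about 14% in these data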;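 also: 0% = plate median of compound wells and 100% = 10 µM Aha-Tn7 peptide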
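assay system = human clot-derived fibrin DD(E) complex | quantity = Fibrin-DD(E) at 2 µM final | timing = 10 min preincubation, 3 h with tracer, room temperature | signal = fluorescence polarization | measure = percent inhibition | benchmarks = high control wells with 10 µM unlabelled Aha-Tn7 peptide (full inhibition) | replicates = singlicate testing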
* hit, by the source's call; / = not tested or not shown. An excerpt weighted towards active compounds, which were near 0.74% of everything screened.

SMILES | Tn6 DDE FP | ARFGAP1 inhibitor | ASAP1 inh | Tn7 DDE FP
COC(=O)c1cccc(N2C(=O)C[C@](Sc3ccc(OC)cc3)(C(=O)N3CCOCC3)[C@H]2c2ccc(OC)cc2)c1 | -2.2 | / | / | 4.8
COc1cc2c(cc1OC)C(C)=NCC2 | 18.6* | 5.3 | -3.1 | 5.4
CC(C)N(Cc1cn(Cc2ccccc2)nn1)S(=O)(=O)c1ccc(F)cc1Br | 1.3 | / | / | -2.0
O=C(O)CCNc1cc(N2CCN(C(=O)c3ccco3)CC2)c2noc3c2c1C(=O)c1ccccc1-3 | 46.4* | 14.0 | 0.0 | -4.3
O=S1(=O)CC2c3ccccc3CN2CN1Cc1ccccc1 (stereo unspecified) | -3.6 | / | / | 1.5
COc1ccc(CN2C[C@]3(C=C(C)Cn4c(=O)n(-c5ccccc5)c(=O)n43)N(C(=O)OCc3ccccc3)C2=NC(=O)c2ccccc2)c(OC)c1 | -1.8 | / | / | 2.0
Cc1ccc(NC(=O)OC2CCC23CCCCC3)cc1 (stereo unspecified) | 3.7 | / | / | -0.6
N#CCCN(CCC#N)C(=O)C1c2ccccc2Oc2ccccc21 | 58.6* | -4.1 | 1.9 | 10.4
CCOc1cccc(CNc2ccc(O)cc2)c1OCc1ccc(Cl)cc1Cl | 27.9* | -8.6 | -12.9 | 0.2
COc1cc(N(C)C)ccc1C=c1c2ccccc2n2c1cc(-c1ccccc1)[n+]2C | -9.3 | 12.6 | 35.6* | -1.3
COc1cc2c(cc1OC)C(c1ccc(Cl)cc1)=NCC2 | -3.6 | -14.4 | -5.6 | -10.6
CN(C)c1ccccc1-c1cc(NC=O)c2ncc(-c3cccc(C(F)(F)F)c3)n2c1 | 33.6* | -2.4 | -5.3 | -8.2
Cc1ccc(NC2C(=O)NC(=O)NC2=O)cc1 | -8.9 | 16.7 | 31.8* | 7.5
CN(C)c1ccc(C=c2c3cc([N+](=O)[O-])ccc3n3c2cc(-c2ccccc2)[n+]3C)cc1 | -6.8 | 39.1* | 19.5 | -1.8
CCOc1cccc(CNc2ccc(O)cc2)c1OCc1ccccc1Cl | 16.0* | -8.1 | 6.3 | 3.8
CC(C)(C)c1cc(=O)n(-c2ccccc2)[nH]1 | 8.6 | 29.5* | 3.9 | -1.8
COC(=O)c1ccc(-c2ccc3c(c2)[C@]2(CCC[C@@H](O)[C@@H]2NC(=O)CCc2ccccc2)C(=O)N3Cc2ccccc2)cc1 | -5.1 | / | / | 7.0
Cc1ccccc1CN1CCCCC(NC(=O)Cc2cccs2)C1=O (stereo unspecified) | 7.2 | / | / | 4.3
O=C(Nc1ccc(NC(=O)c2ccccc2Cl)c(Cl)c1)c1ccccn1 | -1.8 | / | / | -7.2
Fc1ccc(OCc2nnc(-c3ccccc3Br)o2)c(Cl)c1 | 10.2 | 5.3 | 12.3 | 0.2
C=CC#CC[N+]1(CC#Cc2ccccc2)CCOCC1 | -1.9 | 96.7* | 86.8* | -51.6
COc1ccc(S[C@]2(C(=O)N3CCN(c4ncccn4)CC3)CC(=O)N(c3ccccc3)[C@@H]2c2ccc(OC)cc2)cc1 | -0.6 | / | / | -0.8
Clc1ccc(OCc2nnc(-c3ccccc3Br)o2)c(Cl)c1 | 42.0* | 7.0 | 8.3 | -9.3
CC1CN(c2nc3ccccc3nc2SCC(=O)N2CCN(S(=O)(=O)c3ccccc3)CC2)CC(C)O1 (stereo unspecified) | -1.3 | / | / | 4.3
O=C(Cc1ccc(Cl)c(Cl)c1)Nc1ccc(S(=O)(=O)Nc2ccon2)cc1 | -1.1 | / | / | -2.4
SMILES | Tn6 DDE FP | ARFGAP1 inhibitor | ASAP1 inh | Tn7 DDE FP
COc1ccc(S[C@]2(C(=O)N3CCOCC3)CC(=O)N(c3ccc(OC)cc3)[C@@H]2c2ccc(OC)cc2)cc1 | 0.3 | / | / | 0.6
Cc1[nH][nH]c(=O)c1C(c1ccc(-c2ccc(C(=O)O)cc2)o1)c1c(C)[nH][nH]c1=O | 5.3 | 28.5* | -4.8 | 5.0
O=C(NCc1cccs1)c1cc(-c2cccs2)on1 | 91.4* | -7.1 | 10.8 | 6.2
CCCc1nc2ccccc2c(C(=O)OCC(=O)Nc2cccc(S(=O)(=O)N3CCOCC3)c2)c1CC | -0.8 | 28.1* | 4.8 | -1.8
Cc1cc(C)n2c(SCCC(C)C)nnc2n1 | 0.3 | 5.0 | -5.8 | 14.9*
C#CCn1c(=NC(=O)c2sc3ccccc3c2Cl)sc2cc(S(N)(=O)=O)ccc21 | 0.5 | 82.2* | 10.8 | 4.1
COC(=O)[C@]12C[C@H](CC(=O)N3CCOCC3)C(=O)N(Cc3ccco3)C1=C[C@H](C(C)C)O[C@@H]2C1CC1 | -1.2 | / | / | -4.7
NS(=O)(=O)c1ccc(NC(=O)COc2ccc(C(=O)c3ccc(F)cc3)cc2)cc1 | 24.0* | 6.2 | 3.4 | 1.2
CC1(C)Cc2nc3oc4c(=O)n(CC(=O)Nc5ccccc5)cnc4c3cc2CO1 | 8.2 | -6.1 | -0.7 | -0.9
O=C(NC1CCCCN(Cc2ccc(OC(F)(F)F)cc2)C1=O)c1cccc(C(F)(F)F)c1 (stereo unspecified) | 6.0 | / | / | 3.3
